High-throughput results as filed in PubChem BioAssay.
Sampled rows, rich in hits. Any-hit rate of the full collection: about 4.1%.
KCNQ1 inh = inhibitors of human KCNQ1 potassium channel; CHO-K1 KCNQ1, FluxOR thallium flux fluorescence; active compounds read high; 310,000 compounds, 1.3% hits; B-score at 10 µM; AID 2642;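 active = compounds whose thallium flux B-score, printed positive for inhibition, exceeds three library SD while starting fluorescence stays within three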;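 also: channel opened by potassium depolarization with thallium stimulus after 20 min compound exposure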
Target sequence (P51787 whole entry, looked up): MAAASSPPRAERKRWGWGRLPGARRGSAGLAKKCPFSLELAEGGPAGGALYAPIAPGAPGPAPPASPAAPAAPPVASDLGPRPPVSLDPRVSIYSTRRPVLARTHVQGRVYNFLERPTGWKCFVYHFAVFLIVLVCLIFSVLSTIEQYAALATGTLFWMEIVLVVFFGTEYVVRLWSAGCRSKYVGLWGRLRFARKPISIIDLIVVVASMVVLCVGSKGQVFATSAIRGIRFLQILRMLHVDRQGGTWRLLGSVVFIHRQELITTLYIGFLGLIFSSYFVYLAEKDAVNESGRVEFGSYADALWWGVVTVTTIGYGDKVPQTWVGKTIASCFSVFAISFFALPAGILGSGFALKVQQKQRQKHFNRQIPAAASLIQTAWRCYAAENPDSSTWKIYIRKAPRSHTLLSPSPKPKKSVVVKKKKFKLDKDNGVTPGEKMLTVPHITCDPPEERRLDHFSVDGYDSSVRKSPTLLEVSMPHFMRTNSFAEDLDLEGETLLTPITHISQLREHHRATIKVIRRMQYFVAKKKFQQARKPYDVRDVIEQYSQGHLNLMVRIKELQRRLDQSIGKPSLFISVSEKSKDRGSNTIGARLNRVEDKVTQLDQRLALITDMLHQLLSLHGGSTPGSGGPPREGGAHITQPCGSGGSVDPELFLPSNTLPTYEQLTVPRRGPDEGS
KCNQ1 act = potentiates or activates the human KCNQ1 potassium channel. AID 2648. 310,000 compounds, 0.35% hits. P51787. CHO-K1 KCNQ1, thallium flux FluxOR fluorescence; active compounds read high. B-score at 10 µM;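 active = fluorescence ratio B-score, a plate-corrected score, at least three library SD, with initial intensity B-score within 5 SD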
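Assay system: CHO-K1 cells stably expressing KCNQ1. Medium: assay buffer for compound exposure, DMSO matched across wells. Timing: 37 °C overnight plating, 90-min dark dye load, 20-min compound pretreatment. Signal: kinetic FluxOR fluorescence, 10 s baseline plus 110 s post-stimulus.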
KCC2 mod = modulates chloride dependent transport by human KCC2 | KCC2 cells, thallium flux FluoZin-2 fluorescence | B-score of Tl+ flux slope (higher = more flux/activation; lower = inhibition) at 10 µM | Q9H2X9 | 190,000 compounds, 2.2% hits;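 active = thallium flux slope and its plate-corrected score both differing from the plate sample mean at a set confidence after two filtering rounds, in either direction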;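 also: slope of fluorescence scaled to starting intensity during 10 to 20 s after thallium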
KCNK9 block = human KCNK9 channel inhibition; Q9NPC2; HEK293 KCNK9, FluxOR thallium flux fluorescence; active compounds read low; 310,000 compounds, 1.2% hits; B-score at 10 µM; AID 488922;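 active = ratio B-score over 3 SD below the library mean, with starting fluorescence within 5 SD of its mean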;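 also: negative B-score means less thallium flux so channel inhibition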
KCNK3 inh = human KCNK3 channel inhibition, primary screen | O14649 | CHO-KCNK3 thallium flux, FluxOR fluorescence; active compounds read low | B-score at 10 µM | 340,000 compounds, 0.84% hits | AID 602410;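 active = B-score under library mean minus 4 SD, starting fluorescence ratio at most library mean plus 5 SD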;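 also: more negative B-score means stronger inhibition of thallium flux through KCNK3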
hERG rescue = shields human hERG channel from block by proarrhythmic agents; 310,000 compounds, 0.51% hits; CHO-hERG, FluxOR thallium flux, dofetilide IC70 present; Q12809; activation (rescue from dofetilide block), less the hit threshold, % at 10 µM;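 active = activation above the mean of controls blocked by dofetilide plus 5 SD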;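 also: thallium influx through hERG after potassium depolarization seen as dye fluorescence rise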
KCC2 sec1 = KCC2 (human) modulation, secondary assay; shares compounds with KCC2 mod; HEK293-KCC2, thallium flux, FluoZin2 fluorescence; active compounds read high; normalised thallium flux (F/F0 slope) at 10 µM; 3,700 compounds, 15% hits; AID 1713;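 active = thallium flux slope above the same plate's solvent-only control mean plus 3 SD; inconclusive = the two replicate wells disagree; inactive = no significant difference from solvent-only control wells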
KCC2 bumet counter = bumetanide-insensitive thallium flux in KCC2 cells with ouabain, counter-screen; shares compounds with KCC2 mod; HEK293-KCC2 + bumetanide/ouabain, thallium flux FluoZin2; active compounds read high; normalized thallium flux at 10 µM; 3,700 compounds, 49% hits; AID 1714;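 active = thallium entry rate above the same plate's blocked-transporter control wells by more than 3 SD; inconclusive = the two repeat wells disagree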;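 also: raw slope of fluorescence over initial fluorescence between 10 and 20 s after thallium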
KCC2 secondary2 = confirmation of human KCC2 transport modulators; 3,700 compounds, 23% hits; AID 1715; HEK293-KCC2, thallium flux FluoZin2 fluorescence; actives lie on both sides; F/F0 rise rate, 10–20 s post-thallium; normalized thallium flux at 10 µM; shares compounds with KCC2 mod;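 active = thallium flux slope more than 3 SD above or below the plate's solvent-only control mean, mostly below; inconclusive = the two repeat wells disagreed; inactive = no significant shift from solvent-only controls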;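 also: raw slope with 0.1% DMSO as baseline and bumetanide as block control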
HEK counter1 = acts in parental HEK cells, KCC2 counter-screen; 3,700 compounds, 46% hits; HEK293 parental cells, thallium flux FluoZin2, ouabain; baseline-ratio fluorescence slope, 10–20 s after thallium; shares compounds with KCC2 mod; thallium flux rate (normalised fluorescence) at 10 µM; AID 1716;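 active = thallium flux rate significantly above the same plate's solvent-only control wells, beyond their mean plus 3 SD; inconclusive = the two replicate wells gave conflicting results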
KCC2 ouabain = confirmation of human KCC2 modulators with ouabain. raw Tl+ flux slope (below DMSO = inhibition, above = activation) at 10 µM. 3,700 compounds, 48% hits. shares compounds with KCC2 mod. HEK293-KCC2, thallium flux FluoZin2 fluorescence; bidirectional: low = inhibitor, high = activator;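 active = thallium flux slope beyond 3 SD from same-plate DMSO control mean in most replicates, usually higher, sometimes lower; inconclusive = repeat tests gave conflicting results; inactive = no significant difference from controls in most replicates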;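 also: slope of initial-normalized fluorescence between seconds 10 and 20 after thallium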
HEK293 Tl flux2 = acts in parental HEK cells, second KCC2 counter-screen; 3,700 compounds, 33% hits; thallium flux slope at 10 µM; shares compounds with KCC2 mod; HEK293 parental, thallium flux FluoZin-2 fluorescence slope;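 active = thallium flux slope above the same plate's solvent-control mean plus 3 SD in both duplicate wells; inconclusive = duplicate wells that disagreed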;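 also: run without ouabain in cells lacking the KCC2 cotransporter; slope of fluorescence scaled to its starting value between 10 and 20 s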
Numbers without * were called inactive; i = inactive; ? = inconclusive; / = not tested or not shown.

SMILES	KCNQ1 inh	KCNQ1 act	KCC2 mod	KCNK9 block	KCNK3 inh	hERG rescue	KCC2 sec1	KCC2 bumet counter	KCC2 secondary2	HEK counter1	KCC2 ouabain	HEK293 Tl flux2
COc1ccc(Cn2c(=S)[nH]c3ccccc32)cc1	i	i	10.9*	i	i	7.2*	0.00724	0.00985*	0.0311	0.0125*	?	0.0121*
COc1ccc2occ(C(=O)c3cccs3)c2c1	i	i	/	i	i	-9.4	0.00668	0.00708*	0.0296	0.00739	0.0193	0.0111
C=CCn1c(O)c(N=NC(=S)Nc2ccccc2F)c2ccccc21	i	48*	107*	i	i	102.4*	0.0364*	0.136*	0.0503*	?	0.0888*	0.0277*
Cc1cc(=O)n2nc(N3CCCC3C(=O)Nc3cccc(Cl)c3C)sc2n1 (stereo not drawn)	i	i	/	i	i	-6.2	/	/	/	/	/	/
COCCNc1cc(C)c(C#N)c2nc3ccccc3n12	i	i	-0.882	i	i	-4.8	0.0101	?	0.0301	0.00711	0.0338	?
Cc1nn(-c2ccccc2)c(C)c1/C=N/NC(=O)c1cc(-c2ccc(Br)s2)[nH]n1	i	i	/	i	i	-22.8	/	/	/	/	/	/
O=C(O)c1ccc(C[n+]2c(-c3ccccc3)csc2Nc2ccccc2)cc1	i	i	-3.61*	i	i	-8.5	0.00878	?	0.0314	0.00728	0.0155*	0.0103
CNC(=O)C(=O)Nc1nc(C23CC4CC(CC(C4)C2)C3)cs1	i	i	3.87*	i	i	1.0	0.00718	0.0117*	0.0277	0.0127*	?	0.0125*
COc1ccccc1NS(=O)(=O)c1ccc2c(c1)n(C)c(=O)n2C	i	i	0.0775	i	i	-4.3	/	/	/	/	/	/
O=C(CSCc1ccccc1)NCCc1ccc(F)cc1	i	i	/	i	i	-6.0	/	/	/	/	/	/
OC(COc1ccccc1)CN1CCC(Cc2ccccc2)CC1 (stereo not drawn)	i	i	/	i	i	-6.3	/	/	/	/	/	/
Cc1cc(C)c(NC(=O)CN(C)CC(=O)Nc2cccc(S(=O)(=O)N(C)c3ccccc3)c2)c(C)c1	/	/	/	/	i	/	/	/	/	/	/	/
CCn1c(SCC(=O)Nc2ccc(Cl)cc2)nc2nc3c(cc2c1=O)CCCC3	i	i	4.81*	i	i	-5.4	?	0.0154*	0.0326	0.0126*	?	0.0135*
CCCOc1ccc(C(=O)NCCO)cc1	i	i	5.94*	i	i	-4.6	0.00954	0.00565	0.0333	0.0078	0.0226	0.00989
Oc1c(Br)cc(Br)cc1/C=N/NC(=S)N[C@H]1CC2C=CC1C2 (stereo partly drawn)	i	i	4.76*	i	i	-1.1	0.00792	0.014*	0.0296	0.0102*	?	0.00945
COc1ccc(CSCCc2n[nH]c(=S)n2-c2ccccc2)cc1C	i	i	54.8*	i	i	-7.5	0.00914	0.0294*	0.0343	0.0234*	0.02	0.0124
CCOC(=O)Cc1csc(Nc2c(C)n(C)n(-c3ccccc3)c2=O)n1	i	i	1.01	i	i	-4.3	/	/	/	/	/	/
O=C(/C=C/c1ccc(F)cc1)NC(=S)N1CCN(c2ccccn2)CC1	i	i	21.2*	i	i	-9.4	0.00758	0.0191*	0.0306	0.013*	?	0.0135*
O=C(NCCOc1ccc(F)cc1)C1CCC(=O)N(CCCN2CCCC2=O)C1 (stereo not drawn)	i	i	/	i	i	-0.9	/	/	/	/	/	/
O=C(CNC1CCCCC1)Nc1cccc([N+](=O)[O-])c1	i	i	/	i	i	-8.0	/	/	/	/	/	/
Cc1ccc(-c2csc3ncn(CC(=O)N4CCOCC4)c(=O)c23)cc1C	i	i	/	i	i	-7.5	0.0113	?	0.0356	0.00477	0.0211	0.012
COc1ccccc1CNC(=O)CSc1ccc(-c2cccs2)nn1	i	i	-4.26*	i	i	-8.2	0.00628	0.00568	0.0328	0.00407	0.0154*	0.0112
O=C(NC(=S)N1CCN(c2ccc(F)cc2)CC1)c1cccs1	i	13*	32.4*	i	i	15.5*	0.0124*	0.115*	0.11*	0.115*	0.113*	0.112*
O=C(CNC(=O)c1cccs1)NCC(=O)OCC(=O)c1ccc([N+](=O)[O-])cc1	i	i	0.419	i	i	-2.7	/	/	/	/	/	/
CCCc1nnc(SCC(=O)N2CCOCC2)n1CCCOC	i	i	8.04*	i	i	-3.3	0.00649	0.00498	0.0298	0.00764	0.0181	0.0101
CCOc1ccc(CN(CCC#N)C(=S)NC(=O)c2ccccc2)cc1	i	11*	29.6*	i	i	-2.4	0.0462*	0.117*	0.0436*	0.0725*	0.0935*	0.0303*
CC(C)c1ccccc1NC(=O)c1cnccn1	i	i	/	i	i	-9.4	/	/	/	/	/	/
COc1cccc(CNC(=O)Cn2cccc2)c1	i	i	9.55*	i	i	-9.2	0.00898	0.00513	0.0383	0.00459	0.0211	0.0109
CN(C)CCNC(=O)c1cc(Br)ccc1Cl	i	i	0.391	i	i	-4.1	/	/	/	/	/	/
